Converted amounts (≈) assume the structure as drawn. The source made the active and inactive calls. The calls are words filed in the database; no cut-off is given here.
Assays:
[1] = test system: Candida albicans; assay: Antifungal activity against Candida albicans SN152 harbouring erg3delta delta/erg11delta delta assessed as […] fungal growth inhibition measured every 40 mins for 48 hrs by double dilution method; format: functional, organism-based; conditions: dose 1-64 µg/ml
Method in brief: (§1)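 erg3ΔΔ/erg11ΔΔ C. albicans taken from 24 h, 30 °C YPAD-agar colonies, brought to 1×10^-3 OD600 in PBS, then diluted 1:100 in YPAD. Serial twofold drug dilutions from 64 to 1 µg/mL in YPAD. OD600 read every 40 min over 48 h at 30 °C against no-drug and medium-blank controls. Triplicate wells, two independent experiments.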

[2] = test system: Candida tropicalis; assay: Antifungal activity against Candida tropicalis 660 assessed as reduction in drug tolerance by measuring zone of inhibition at 25 ug incubated for 24 to 48 hrs by disk diffusion assay; format: functional, organism-based; conditions: dose 25.0 µg, time 24-48 hrs
Method in brief: (§2)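 Plated onto casitone agar from 24 h, 30 °C YPAD-agar colonies suspended in PBS. Inoculum OD600 0.02 for C. albicans SN152, 0.025 for C. parapsilosis ATCC 22019 and C. tropicalis 660. Central 6-mm disk holding 25 µg drug. Plates incubated at 30 °C and imaged at 24 h (inhibition zone) and 48 h (tolerant colonies within the zone).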

[3] = test system: Candida albicans; assay: Antifungal activity against Candida albicans SN152 harbouring erg3delta delta/erg11delta delta assessed as […] fungal growth inhibition at 1 to 64 ug/mL measured every 40 mins for 48 hrs by double dilution method; format: functional, organism-based; conditions: dose 1-64 µg/ml; method in brief: as §1
[4] = test system: Candida parapsilosis; assay: Antifungal activity against Candida parapsilosis ATCC 22019 assessed as reduction in drug tolerance by measuring zone of inhibition at 25 ug incubated for 24 to 48 hrs by disk diffusion assay; format: functional, organism-based; conditions: dose 25.0 µg, time 24-48 hrs; method in brief: as §2
[5] = test system: Candida albicans; assay: Antifungal activity against Candida albicans SN152 assessed as reduction in drug tolerance by measuring zone of inhibition at 25 ug incubated for 24 to 48 hrs by disk diffusion assay; format: functional, organism-based; conditions: dose 25.0 µg, time 24-48 hrs; method in brief: as §2
[6] = test system: Candida parapsilosis; assay: Antifungal activity against Candida parapsilosis ATCC 22019 assessed as fungal growth inhibition incubated for 24 hrs by CLSI based broth double-dilution assay; format: functional; conditions: Lodderomyces parapsilosis
Method in brief: (§3)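 CLSI M27-A3 broth microdilution with modifications in YPAD. Cells from 24 h, 30 °C YPAD-agar colonies brought to 1×10^-3 OD600 in PBS, then diluted 1:100. Twofold dilutions from 64 to 0.003 µg/mL. After 24 h at 30 °C, MIC80 taken as the lowest concentration giving ≥80% OD600 reduction versus no-drug wells. Triplicate wells, two independent experiments.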

[7] = test system: Candida albicans; assay: Antifungal activity against Candida albicans SN152 harbouring erg3delta delta/erg11delta delta assessed as […] fungal growth inhibition at 64 ug/mL measured every 40 mins for 48 hrs by double dilution method; format: functional, organism-based; conditions: dose 64.0 µg/ml; method in brief: as §1
[8] = test system: Candida albicans; assay: Antifungal activity against Candida albicans SN152 harbouring erg3delta delta/erg11delta delta assessed as fungal growth inhibition incubated for 24 hrs by CLSI based broth double-dilution assay; format: functional; method in brief: as §3
[9] = test system: Candida albicans; assay: Antifungal activity against Candida albicans SN152 assessed as fungal growth inhibition incubated for 24 hrs by CLSI based broth double-dilution assay; format: functional
Method in brief: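 Broth double-dilution per CLSI M27-A3 (minor modifications); colonies from YPAD agar (24 h, 30 °C) suspended in PBS to 1 × 10^-3 OD600 then diluted 1:100 into YPAD; serial twofold dilutions 64–0.003 μg/mL in YPAD; 24 h at 30 °C; OD600 read; MIC80 = lowest concentration reducing OD600 ≥80% versus no-drug wells; triplicate, two independent experiments.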

| Structure (SMILES) | Activity [1] | Activity [2] | Activity [3] | Activity [4] | Activity [5] | MIC80 [6] | Activity [7] | MIC80 [8] | MIC80 [9] |
| --- | --- | --- | --- | --- | --- | --- | --- | --- | --- |
| CC(C(=O)O)c1ccc(-c2ccccc2)c(F)c1 (centres undefined) | Dose-Dependent Effect | – | – | – | – | – | – | – | – |
| CC(C)Cc1ccc(C(C)C(=O)O)cc1 (centres undefined) | Dose-Dependent Effect | – | – | – | – | – | – | – | – |
| OC(Cn1cncn1)(Cn1cncn1)c1ccc(F)cc1F | – | Active | inactive | inactive | inactive | – | – | – | – |
| C[C@@H](c1ncncc1F)[C@](O)(Cn1cncn1)c1ccc(F)cc1F [VORICONAZOLE] | – | Active | – | inactive | inactive | 0.015 µg/mL (≈ 0.0429 µM) | Active | – | – |
| CC(C)Cc1ccc([C@H](C)C(=O)NC[C@](O)(Cn2cncn2)c2ccc(F)cc2F)cc1 | Dose-Dependent Effect | Active | – | Active | Active | – | – | 64 µg/mL (≈ 145 µM) | 3 ng/mL (≈ 0.00678 µM) |
| C[C@H](C(=O)NC[C@](O)(Cn1cncn1)c1ccc(F)cc1F)c1ccc(-c2ccccc2)c(F)c1 | Dose-Dependent Effect | Active | – | Active | Active | 0.5 µg/mL (≈ 1.04 µM) | – | 64 µg/mL (≈ 133 µM) | 7 ng/mL (≈ 0.0146 µM) |

Source: ChEMBL document CHEMBL5042534, “Fluconazole-COX Inhibitor Hybrids: A Dual-Acting Class of Antifungal Azoles” (2022)
